Source: ChEMBL document CHEMBL1165950, “Design and synthesis of new potent anticancer pyrazoles with high FLT3 kinase inhibitory selectivity” (Bioorg Med Chem, 2010)

Assays:
Type in all cases: functional
K562 = assay: Growth inhibition of human K562 cells after 48 hrs by sulforhodamine B assay; conditions: K562, 48 h
Method in brief: (§1)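 NCI 60-cell screen, five-dose mode. Cells grown in RPMI 1640 with 5% FBS and 2 mM L-glutamine and plated at 5000-40,000 cells/well according to doubling time. After 24 h preincubation, a Tz plate was TCA-fixed. Five concentrations (10-fold or 1/2 log dilutions) were applied for 48 h at 37 °C. SRB staining read at 515 nm. IC50 taken from [(Ti-Tz)/(C-Tz)]×100 = 50.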

TK-10 [1] = assay: Growth inhibition of human TK10 cells after 48 hrs by sulforhodamine B assay; conditions: TK-10, 48 h; for CC50: read-out: LC50 (the source's name); method in brief: as §1
HCT-15 [2] = assay: Cytotoxicity against human HCT15 cells assessed as cell growth at 100 nM after 48 hrs by sulforhodamine B assay; conditions: HCT-15, 48 h, read-out: Activity
SN12C [3] = assay: Cytotoxicity against human SN12C cells assessed as cell growth at 0.001 uM after 48 hrs by sulforhodamine B assay; conditions: read-out: Activity
UACC-257 = assay: Cytotoxicity against human UACC257 cells assessed as cell growth at 100 nM after 48 hrs by sulforhodamine B assay; conditions: UACC-257, 48 h, read-out: Activity
HOP-62 = assay: Cytotoxicity against human HOP62 cells assessed as cell growth at 1 uM after 48 hrs by sulforhodamine B assay; conditions: HOP-62, 48 h, read-out: Activity
MDA-MB-231 = assay: Cytotoxicity against human MDA-MB-231 cells assessed as cell growth at 0.001 uM after 48 hrs by sulforhodamine B assay; conditions: MDA-MB-231, 48 h, read-out: Activity
NCI-H226 = assay: Cytotoxicity against human NCI-H226 cells assessed as cell growth at 0.001 uM after 48 hrs by sulforhodamine B assay; conditions: NCI-H226, 48 h, read-out: Activity
HL-60(TB) = assay: Growth inhibition of human HL-60(TB) cells after 48 hrs by sulforhodamine B assay; conditions: HL-60, 48 h
Method in brief: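 NCI 60-cell SRB screen. Cells in RPMI 1640 with 5% FBS and 2 mM L-glutamine are preincubated 24 h, then exposed to five concentrations (10-fold or 1/2-log dilutions from DMSO stock) for 48 h at 37 °C. Suspension cells are fixed with 80% TCA (final 16%), and A515 is read. IC50 is taken as the concentration where [(Ti−Tz)/(C−Tz)]×100 = 50, i.e. 50% reduction in net protein increase.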

NCI/ADR-RES = assay: Cytotoxicity against human NCI/ADR-RES cells assessed as cell growth at 0.01 uM after 48 hrs by sulforhodamine B assay; conditions: read-out: Activity
SN12C [4] = assay: Cytotoxicity against human SN12C cells assessed as cell growth at 1 uM after 48 hrs by sulforhodamine B assay; conditions: read-out: Activity
M14 = assay: Cytotoxicity against human M14 cells assessed as cell growth at 0.001 uM after 48 hrs by sulforhodamine B assay; conditions: M14, 48 h, read-out: Activity
HCT-15 [5] = assay: Cytotoxicity against human HCT15 cells assessed as cell growth at 10 uM; conditions: read-out: Activity
Method in brief: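 Single-dose NCI-60 screen at 10 µM. Cells were grown in RPMI 1640 with 5% FBS and 2 mM L-glutamine, then treated for 48 h at 37 °C. Protein was measured by SRB staining with absorbance at 515 nm. Percentage growth was recorded, and inhibition percentage was calculated as 100 minus growth percentage.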

SN12C [6] = assay: Cytotoxicity against human SN12C cells assessed as cell growth at 10 uM; conditions: read-out: Activity
Method in brief: (§2)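 NCI-60 screen: cells grown in RPMI 1640 with 5% FBS and 2 mM L-glutamine, plated at 5000–40,000 cells/well according to doubling time, and preincubated 24 h at 37 °C, 5% CO2. The single 10 µM dose (DMSO stock) was added, then incubated 48 h. Cells were TCA-fixed and stained with 0.4% SRB, read at 515 nm, and growth % calculated against time-zero and control plates.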

SK-MEL-2 = assay: Growth inhibition of human SK-MEL-2 cells after 48 hrs by sulforhodamine B assay; conditions: SK-MEL-2, 48 h; for CC50: read-out: LC50 (the source's name); method in brief: as §1
NCI-H23 = assay: Cytotoxicity against human NCI-H23 cells assessed as cell growth at 0.001 uM after 48 hrs by sulforhodamine B assay; conditions: NCI-H23, 48 h, read-out: Activity
SF-295 [7] = assay: Growth inhibition of human SF295 cells after 48 hrs by sulforhodamine B assay; conditions: SF-295, 48 h; for CC50: read-out: LC50 (the source's name); method in brief: as §1
SF-268 = assay: Growth inhibition of human SF268 cells after 48 hrs by sulforhodamine B assay; conditions: SF-268, 48 h; for CC50: read-out: LC50 (the source's name); method in brief: as §1
CAKI-1 = assay: Growth inhibition of human Caki1 cells after 48 hrs by sulforhodamine B assay; conditions: CAKI-1, 48 h; for CC50: read-out: LC50 (the source's name)
Method in brief: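 NCI five-dose SRB assay in RPMI 1640 with 5% FBS and 2 mM L-glutamine. Cells were preincubated 24 h, then exposed 48 h at 37 °C to five concentrations (10-fold or half-log serial dilutions from DMSO stocks). TCA fixation, SRB staining, and absorbance at 515 nm followed. IC50 was taken where [(Ti−Tz)/(C−Tz)]×100 = 50, with Tz as time-zero cell density.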

[8] = Cytotoxicity against human Hs 578T cells assessed as cell growth at 0.001 uM after 48 hrs by sulforhodamine B assay; conditions: read-out: Activity
[9] = Cytotoxicity against human Hs 578T cells assessed as cell growth at 0.01 uM after 48 hrs by sulforhodamine B assay; conditions: read-out: Activity
TK-10 [10] = assay: Cytotoxicity against human TK10 cells assessed as cell growth at 0.001 uM after 48 hrs by sulforhodamine B assay; conditions: TK-10, 48 h, read-out: Activity
RXF 393 = assay: Cytotoxicity against human RXF393 cells assessed as cell growth at 10 uM; conditions: read-out: Activity; method in brief: as §2
SW-620 = assay: Cytotoxicity against human SW620 cells assessed as cell growth at 0.001 uM after 48 hrs by sulforhodamine B assay; conditions: SW-620, 48 h, read-out: Activity
SF-295 [11] = assay: Cytotoxicity against human SF295 cells assessed as cell growth at 0.001 uM after 48 hrs by sulforhodamine B assay; conditions: SF-295, 48 h, read-out: Activity
T47D = assay: Cytotoxicity against human T47D cells assessed as cell growth at 10 uM after 48 hrs by sulforhodamine B assay; conditions: read-out: Activity

SMILES | GI50 (K562) | LC50 (50% net cell kill) (K562) | TGI (K562) | TGI (TK-10 [1]) | CC50 (TK-10 [1]) | growth at 0.1 µM (HCT-15 [2]) | growth at 0.001 µM (SN12C [3]) | growth at 0.1 µM (UACC-257) | growth at 1 µM (HOP-62) | growth at 0.001 µM (MDA-MB-231) | growth at 0.001 µM (NCI-H226) | GI50 (HL-60(TB)) | LC50 (HL-60(TB)) | TGI (HL-60(TB)) | growth at 0.01 µM (NCI/ADR-RES) | growth at 1 µM (SN12C [4]) | growth at 0.001 µM (M14) | growth at 10 µM (HCT-15 [5]) | growth at 10 µM (SN12C [6]) | GI50 (SK-MEL-2) | also measured
Cc1cc(O)cc(-c2nn(CC#N)cc2-c2ccnc(-c3ccc(Oc4ccccc4)cc3)c2)c1 | 4.87 µM | > 100 µM | 6.02 µM | 15.1 µM | 43.6 µM | 91% | 94% | 84% | 60% | 96% | 92% | 2.25 µM | > 100 µM | 5.94 µM | 96% | -57% | 95% | 4.26% | 60.2% | 3.44 µM | GI50 (TK-10 [1]): 4.25 µM; TGI (SK-MEL-2): 11.7 µM; CC50 (SK-MEL-2): 44.2 µM; growth at 0.001 µM (NCI-H23): 91%; GI50 (SF-295 [7]): 4.42 µM; TGI (SF-295 [7]): 21.2 µM; CC50 (SF-295 [7]): 75.2 µM; GI50 (SF-268): 3.96 µM; TGI (SF-268): 15.5 µM; CC50 (SF-268): 41.4 µM; GI50 (CAKI-1): 1.8 µM; TGI (CAKI-1): 5.78 µM; CC50 (CAKI-1): 41 µM; growth at 0.001 µM [8]: 103%; growth at 0.01 µM [9]: 91%; growth at 0.001 µM (TK-10 [10]): 91%; growth at 10 µM (RXF 393): 24.6%; growth at 0.001 µM (SW-620): 93%; growth at 0.001 µM (SF-295 [11]): 99%; growth at 10 µM (T47D): -67%
COc1cc(C)cc(-c2nn(CC#N)cc2-c2ccnc(-c3ccc(N(C)C)cc3)c2)c1 | 0.161 µM | > 100 µM | > 100 µM | 78.9 µM | > 100 µM | 15% | 100% | 28% | 5% | 97% | 103% | 0.293 µM | > 100 µM | 0.923 µM | 99% | 8% | 96% | 8.19% | 24.7% | 1.01 µM | GI50 (TK-10 [1]): 0.101 µM; TGI (SK-MEL-2): 45.5 µM; CC50 (SK-MEL-2): > 100 µM; growth at 0.001 µM (NCI-H23): 93%; GI50 (SF-295 [7]): 0.304 µM; TGI (SF-295 [7]): 1.91 µM; CC50 (SF-295 [7]): > 100 µM; GI50 (SF-268): 0.478 µM; TGI (SF-268): 8.9 µM; CC50 (SF-268): > 100 µM; GI50 (CAKI-1): 0.345 µM; TGI (CAKI-1): 18.2 µM; CC50 (CAKI-1): > 100 µM; growth at 0.001 µM [8]: 103%; growth at 0.01 µM [9]: 100%; growth at 0.001 µM (TK-10 [10]): 109%; growth at 10 µM (RXF 393): -17.1%; growth at 0.001 µM (SW-620): 98%; growth at 0.001 µM (SF-295 [11]): 93%; growth at 10 µM (T47D): -32%
COc1cc(C)cc(-c2c(-c3ccnc(-c4ccc(C(C)=O)cc4)c3)cnn2CC#N)c1 | 0.795 µM | > 100 µM | > 100 µM | > 100 µM | > 100 µM | 87% | 94% | 81% | 19% | 99% | 100% | 2.26 µM | > 100 µM | 6.5 µM | 91% | 28% | 95% | 53.3% | 66% | 5.88 µM | TGI (SK-MEL-2): > 100 µM; CC50 (SK-MEL-2): > 100 µM; growth at 0.001 µM (NCI-H23): 94%; GI50 (SF-295 [7]): 5.84 µM; TGI (SF-295 [7]): > 100 µM; CC50 (SF-295 [7]): > 100 µM; GI50 (SF-268): 3.14 µM; TGI (SF-268): > 100 µM; CC50 (SF-268): > 100 µM; GI50 (CAKI-1): 4.24 µM; TGI (CAKI-1): > 100 µM; CC50 (CAKI-1): > 100 µM; growth at 0.001 µM [8]: 95%; growth at 0.01 µM [9]: 98%; growth at 0.001 µM (TK-10 [10]): 103%; growth at 10 µM (RXF 393): 54.8%; growth at 0.001 µM (SW-620): 96%; growth at 0.001 µM (SF-295 [11]): 98%; growth at 10 µM (T47D): -12%
